For this test, the system named is DRD fibroblasts (non-viral oncogenic) viability, Alamar Blue fluorescence, 48 h. Kind of test: cytotoxicity in DRD fibroblasts, dose response, cell-based, fluorescence, Alamar Blue, powder samples (AID 2607). A digest of the protocol:
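Test system: DRD fibroblast cells. Buffer or medium: DMEM and M199 growth medium with fetal bovine serum. Doses: 2-fold series, 0.01–5.33 µg/mL final. Schedule: 48 h compound exposure, 37 °C, then ~16 h alamar blue. Signal: Alamar blue fluorescence, ex 544/em 590 nm.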

As for `COc1ccc(C(C(=O)NC2CCCCC2)N(C(=O)CCl)c2ccc(C)cc2)cc1` (centres undefined), the half-maximal effective concentration (EC50) was 143 nM. Then `COc1ccc(C(C(=O)NC2CCCCC2)N(C(=O)CCl)c2cccc(Cl)c2)cc1` (centres undefined), with 137 nM; and `COc1cccc(N(C(=O)CCl)C(C(=O)NCCc2ccccc2)c2cccs2)c1` (centres undefined), with 145 nM; and `Cc1ccc(C2CC(c3cccs3)=NN2C(=O)CCl)cc1` (centres undefined), with 1210 nM.

Consider `COc1ccc(CN(CCC(c2ccccc2)c2ccc(OC(C)C)cc2)C(=O)CCl)cc1OC` (centres undefined), for which the EC50 is 622 nM. The same measure for `Cc1ccc(N(C(=O)CCl)C(C(=O)NC2CCCCC2)c2cccnc2)cc1C` (centres undefined): 147 nM; for `COc1ccc(N(C(=O)CCl)C(C(=O)NCCc2ccccc2)c2cccs2)cc1` (centres undefined): 214 nM; for `COC(=O)[C@@H]1Cc2c([nH]c3ccccc23)C(C)(C)N1C(=O)CCl`: 467 nM. Consider `COc1ccc(N(C(=O)CCl)C(C(=O)NCCc2ccccc2)c2cccs2)cc1Cl` (centres undefined), for which the EC50 is 34 nM. Then `CCCCCCCN(C(=O)CCl)c1cccc(C)c1`, with 171 nM; and `Nc1nc(CCl)nc(Nc2ccc3ccccc3c2)n1`, with 82 nM.

Turning to `CCOc1ccc(Nc2nc(N)nc(CCl)n2)cc1`, the 50% effective concentration (EC50) was 183 nM. Then `C=CCOc1ccccc1CN(C(=O)CCl)c1ccc2c(c1)OCO2`, with 1140 nM; and `O=C(CCl)N=c1sccn1Cc1ccccc1Cl`, with 183 nM.

Source of the values: PubChem BioAssay AID2607 (Broad Institute, 2010).
